High-throughput results as filed in PubChem.
FGF22 binding = shifts melting point of recombinant human FGF22; activity (Tm shift, normalised), % at 9.99 µM; AID 651658; 1.5% of 340,000 active; recombinant FGF22 thermal shift, SYPRO orange fluorescence; percent of sucrose octasulfate shift, DMSO zero;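 active means mean Tm shift, scaled 0 neutral to 100 positive control, at about 1.3% or above, every replicate too, limit read from the data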
Target sequence (Q9HCT0 whole entry, looked up): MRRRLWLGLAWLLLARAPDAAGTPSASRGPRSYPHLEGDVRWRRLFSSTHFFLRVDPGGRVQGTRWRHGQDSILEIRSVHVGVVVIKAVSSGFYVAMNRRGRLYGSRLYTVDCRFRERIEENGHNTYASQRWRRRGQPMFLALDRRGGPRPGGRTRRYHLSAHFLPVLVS
Rtt109 HAT inh = C. albicans Rtt109 histone acetyltransferase inhibition; Q5AAJ8; purified Rtt109/Vps75, ThioGlo CoA-SH fluorescence, 4 h; inhibition, % at 34.9 µM; 0.16% of 330,000 active;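 active means inhibition of at least 50% in every replicate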
ASAP1 GAP inh = ASAP1 ArfGAP inhibition; ASAP1-stimulated ARF1 GTP hydrolysis, GDP FP detection; inhibition, % at 16.5 µM; 0.19% of 360,000 active; in the data active means inhibition above about 25%;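 further: 0% = vehicle with enzyme and substrate and 100% = no enzyme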
Efflux pump mplx = blocks antifungal efflux pumps in multiplex yeast assay; S. cerevisiae Candida pump triplex, Nile Red efflux; inhibition, % at 10 µM; 0.44% of 330,000 active; AID 485275;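 active means plate passing quality check with inhibition over a set limit, or well fluorescence over plate mean plus 4 SD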;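 further: Nile Red retained in pooled yeast measured as flow cytometry median fluorescence; 0% = buffer negative control and 100% = Enniatin B positive control; higher means more Nile Red kept so more efflux inhibition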
ARFGAP1 inhibitor = inhibits rat ARF GTPase activating protein 1. Q62848. Arfgap1-stimulated ARF1 GTP hydrolysis, GDP FP detection. inhibition, % at 16.5 µM. 0.26% of 360,000 active;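 active means inhibition above a per-plate limit, mean inhibition of low control wells plus 3 SD, cut at about 25% in these data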;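 further: 0% = DMSO wells with enzyme and 100% = wells lacking Arfgap1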
Target sequence (Q62848 1-136 limits assumed): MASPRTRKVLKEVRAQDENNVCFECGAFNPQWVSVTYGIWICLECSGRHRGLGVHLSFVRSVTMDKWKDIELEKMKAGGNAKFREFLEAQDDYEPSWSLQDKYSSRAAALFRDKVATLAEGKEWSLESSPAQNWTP
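System: truncated rat Arfgap1 GAP domain / Benchmarks: high control wells lacking Arfgap1, low control full reaction with DMSO / Times: compound-enzyme preincubation 20 min, reaction 120 min, detection 60 min, 25 °C / Repeats: one replicate per compound / Also added: human ARF1(Δ1-17)-GTP substrate / Measured by: Tracer-displacement fluorescence polarization with EDTA stop, 620/688 nm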
* = called active by the depositor. Shown are actives, neighbours in structure and some others; about 1.9% of the full set was active somewhere.

For COc1ccccc1OCCOc1ccc(/C=C2\C(=N)N3N=C(S(C)(=O)=O)SC3=NC2=O)cc1 the results were FGF22 binding 2.1*, Rtt109 HAT inh 0, ASAP1 GAP inh 3, Efflux pump mplx 0 and ARFGAP1 inhibitor -10.
Screening O=C(NCCCn1ccnc1)/C(=C/c1ccco1)NC(=O)c1cccs1 returned FGF22 binding 1.4*, Rtt109 HAT inh 8, ASAP1 GAP inh -5, Efflux pump mplx 0 and ARFGAP1 inhibitor -1.
Screening Cc1cccc(C)c1NC(=O)CNC(=O)C1COc2ccccc2O1 (configuration not stated) returned FGF22 binding 0, Rtt109 HAT inh -5, ASAP1 GAP inh -2, Efflux pump mplx 0 and ARFGAP1 inhibitor -6.
Screening O=C(NC(=O)c1cccc(F)c1)Nc1nc(-c2ccc(F)cc2)cc(C(F)(F)F)n1 returned FGF22 binding 44*, Rtt109 HAT inh 12, ASAP1 GAP inh 2, Efflux pump mplx 0 and ARFGAP1 inhibitor -9.
Screening CC1=CC(C)(C)N(C(=O)CN2C(=O)CCC2=O)c2ccccc21 returned FGF22 binding 43*, Rtt109 HAT inh 5, ASAP1 GAP inh 5, Efflux pump mplx 0 and ARFGAP1 inhibitor -1.
`COCC#Cc1cnc2c(c1)C(=O)N([C@@H](C)CO)C[C@@H](C)[C@@H](CN(C)C(=O)Nc1c(C)noc1C)O2` gave FGF22 binding 0.
For O=C(NNc1nc2c(F)cccc2s1)C1COc2ccccc2O1 (configuration not stated) the results were FGF22 binding 0, Rtt109 HAT inh 5, ASAP1 GAP inh 2, Efflux pump mplx 0 and ARFGAP1 inhibitor 2.
Screening Cc1nc(-c2ccc3c(c2)OCCO3)cs1 returned FGF22 binding 43*, Rtt109 HAT inh -5, ASAP1 GAP inh -13, Efflux pump mplx 0 and ARFGAP1 inhibitor -8.
C[C@H]1CN([C@@H](C)CO)C(=O)Cc2cc(NC(=O)Nc3ccc4c(c3)OCO4)ccc2O[C@@H]1CN(C)Cc1ccc2c(c1)OCO2 was read as FGF22 binding 0.
`CC1(C(=O)Nc2ccc3c(c2)OCCO3)CCN1Cc1ccccc1OC(F)F` (configuration not stated) gave FGF22 binding 0, ASAP1 GAP inh -16 and ARFGAP1 inhibitor -2.
`O=C(COc1ccc(Cl)cc1)NCc1nnc(SCC(=O)N2CCCCCC2)o1` gave FGF22 binding 43*, Rtt109 HAT inh 1, ASAP1 GAP inh 0, Efflux pump mplx 0 and ARFGAP1 inhibitor -1.
Screening COc1cc(C(=O)Nc2ccc3c(c2)Cc2ccccc2-3)cc(OC)c1OC returned FGF22 binding 43*, Rtt109 HAT inh 3, ASAP1 GAP inh 19, Efflux pump mplx 0 and ARFGAP1 inhibitor 3.
For CN(C)CCCn1c(SCC(=O)Nc2sc3c(c2C#N)CCCC3)nnc1-c1ccncc1 the results were FGF22 binding 0, Rtt109 HAT inh 1, ASAP1 GAP inh 5, Efflux pump mplx 0 and ARFGAP1 inhibitor 1.
`Oc1ccc2ccccc2c1CNc1ccccc1` gave FGF22 binding 1, Rtt109 HAT inh -8, ASAP1 GAP inh -5 and ARFGAP1 inhibitor 2.
For CNC(=O)C[C@@H]1CC[C@@H]2[C@@H](COc3ccc(NC(=O)NCc4ccccc4)cc3C(=O)N2C)O1 the results were FGF22 binding 0.
Screening COc1ccc2nc(C)cc(NCCN3CCOCC3)c2c1 returned FGF22 binding 0, Rtt109 HAT inh -8, ASAP1 GAP inh 7, Efflux pump mplx 0 and ARFGAP1 inhibitor -3.
O=[N+]([O-])c1ccc(C=NNC(=S)Nc2ccc(F)cc2)cc1 was read as FGF22 binding 44*, Rtt109 HAT inh -5, ASAP1 GAP inh 6 and ARFGAP1 inhibitor 10.
O=C(O)CCC(=O)Nc1cccc(C(=O)Nc2ccc(Br)cc2)c1 was read as FGF22 binding 0, Rtt109 HAT inh -2, ASAP1 GAP inh -5, Efflux pump mplx 0 and ARFGAP1 inhibitor 2.
`O=C(COC(=O)c1ccc(S(=O)(=O)N2CCOCC2)cc1)Nc1ccccc1F` gave FGF22 binding 0, Rtt109 HAT inh -4, ASAP1 GAP inh 15, Efflux pump mplx 0 and ARFGAP1 inhibitor -1.
Screening COc1cccc(C(C(=O)NC(C)(C)C)N(CCc2ccccc2)C(=O)CCC(=O)Nc2cc(C)on2)c1OC (configuration not stated) returned FGF22 binding 0, Rtt109 HAT inh 26, ASAP1 GAP inh 1, Efflux pump mplx 0 and ARFGAP1 inhibitor -7.
COc1cccc(NC(=O)CSc2nc3c(sc4ccccc43)c(=O)n2CCN(C)C)c1 was read as FGF22 binding 0, Rtt109 HAT inh 142*, ASAP1 GAP inh 1, Efflux pump mplx 0 and ARFGAP1 inhibitor 1.
